ChEMBL document CHEMBL2169804, “Novel histone deacetylase 8 ligands without a zinc chelating group: exploring an 'upside-down' binding pose” (Bioorg Med Chem Lett, 2012)
Activity calls are given as the source filed them. The rule behind the calls is not given here.

Tests used:
Histone deacetylase 1 [1] = target: T1, Histone deacetylase 1 (Homo sapiens, UniProt Q13547); test: Inhibition of human recombinant HDAC1 using Boc-Lys(Ac)-AMC as substrate preincubated for 5 mins followed by substrate addition measured after 30 mins by microplate reader analysis
Histone deacetylase 2 [2] = target: T2, Histone deacetylase 2 (Homo sapiens, UniProt Q92769); test: Inhibition of human recombinant HDAC2 using Boc-Lys(Ac)-AMC as substrate preincubated for 5 mins followed by substrate addition measured after 30 mins by microplate reader analysis
Histone deacetylase 3 [3] = target: T3, Histone deacetylase 3 (Homo sapiens, UniProt O15379); test: Inhibition of human recombinant HDAC3 using Boc-Lys(Ac)-AMC as substrate at 66 uM preincubated for 5 mins followed by substrate addition measured after 30 mins by microplate reader analysis
[4] = target: T4, Histone deacetylase 8 (Homo sapiens) (UniProt Q9BY41); test: Binding affinity to human recombinant HDAC8 expressed in Escherichia coli assessed as increase in enzyme biotinylation level preincubated for 3 hrs followed by denaturation measured after 60 mins by Western blot-based photoaffinity labelling method
T4 sequence (whole entry): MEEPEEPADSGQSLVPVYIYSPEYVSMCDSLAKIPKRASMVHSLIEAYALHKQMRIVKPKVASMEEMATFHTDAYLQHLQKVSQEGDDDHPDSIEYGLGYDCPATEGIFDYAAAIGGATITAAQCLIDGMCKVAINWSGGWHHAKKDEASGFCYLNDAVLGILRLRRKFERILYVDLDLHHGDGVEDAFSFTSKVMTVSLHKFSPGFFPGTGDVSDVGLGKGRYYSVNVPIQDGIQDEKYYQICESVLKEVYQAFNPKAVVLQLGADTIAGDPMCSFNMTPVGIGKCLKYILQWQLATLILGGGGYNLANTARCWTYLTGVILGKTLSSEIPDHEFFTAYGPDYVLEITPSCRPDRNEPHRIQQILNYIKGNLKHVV
How it was run: (§1)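 Probe, or probe plus competitor, preincubated 3 h at room temperature, then irradiated at 254 nm for 3 × 1 min with 1 min rests. For denaturing runs, SDS was added to 2% w/v final and held 30 min at 37 °C.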

Histone deacetylase 8 = target: T5, Histone deacetylase 8 (Homo sapiens, UniProt Q9BY41); test: Inhibition of human recombinant HDAC8 using fluor de Lys as substrate preincubated for 5 mins followed by substrate addition measured after 25 mins by microplate reader analysis
T5 sequence (Q9BY41 whole entry): T4 sequence (whole entry)

[5] = target: T4, Histone deacetylase 8 (Homo sapiens); test: Inhibition of human recombinant HDAC8 using fluor de Lys as substrate assessed as residual activity at 66 uM preincubated for 5 mins followed by substrate addition measured after 25 mins by microplate reader analysis
[6] = target: T4, Histone deacetylase 8 (Homo sapiens); test: (§2) Binding affinity to human recombinant HDAC8 expressed in Escherichia coli assessed as enzyme biotinylation level at 5 uM preincubated for 3 hrs followed by denaturation measured after 60 mins by Western blot-based photoaffinity labelling method in presence of 250 uM PCI34051; how it was run: as §1
[7] = target: T4, Histone deacetylase 8 (Homo sapiens); test: Binding affinity to human recombinant HDAC8 expressed in Escherichia coli assessed as increase in enzyme biotinylation level at 5 uM preincubated for 3 hrs followed by denaturation measured after 60 mins by Western blot-based photoaffinity labelling method in presence of 5 uM SAHA; how it was run: as §1
[8] = target: T4, Histone deacetylase 8 (Homo sapiens); test: Binding affinity to human recombinant HDAC8 expressed in Escherichia coli assessed as increase in enzyme biotinylation level at […] preincubated for 3 hrs followed by denaturation measured after 60 mins by Western blot-based photoaffinity labelling method
[9] = target: T4, Histone deacetylase 8 (Homo sapiens); test: Binding affinity to human recombinant HDAC8 expressed in Escherichia coli assessed as increase in enzyme biotinylation level at […] under non denaturating condition after 3 hrs by Western blot-based photoaffinity labelling method
[10] = target: T4, Histone deacetylase 8 (Homo sapiens); test: Binding affinity to human recombinant HDAC8 expressed in Escherichia coli assessed as enzyme biotinylation level at 5 uM preincubated for 3 hrs followed by denaturation measured after 60 mins by Western blot-based photoaffinity labelling method in presence of 250 uM SAHA; how it was run: as §1
[11] = target: T4, Histone deacetylase 8 (Homo sapiens); test: Binding affinity to human recombinant HDAC8 expressed in Escherichia coli assessed as enzyme biotinylation level at 5 uM preincubated for 3 hrs followed by denaturation measured after 60 mins by Western blot-based photoaffinity labelling method in presence of 250 uM TSA; how it was run: as §1
[12] = target: T4, Histone deacetylase 8 (Homo sapiens); test: as §2, with “7-[4-(3,5-Dimethyl-benzyloxy)phenylcarbamoyl]heptanoic acid methyl ester” for “PCI34051”; how it was run: as §1
Histone deacetylase 3 [13] = target: T3, Histone deacetylase 3; test: Inhibition of human recombinant HDAC3 using Boc-Lys(Ac)-AMC as substrate preincubated for 5 mins followed by substrate addition measured after 30 mins by microplate reader analysis
[14] = target: T4, Histone deacetylase 8 (Homo sapiens); test: Binding affinity to human recombinant HDAC8 expressed in Escherichia coli assessed as enzyme biotinylation level at […] preincubated for 3 hrs followed by denaturation measured after 60 mins by Western blot-based photoaffinity labelling method in presence of 0.25 and […] SAHA
[15] = target: T6, Protein deacetylase HDAC6 (Homo sapiens) (UniProt Q9UBN7); test: Inhibition of cytoplasmic HDAC6 in human SH-SY5Y cells assessed as alpha-tubulin acetylation at 1 uM after 24 hrs by Western blot analysis; format: cell-based
T6 sequence (whole entry): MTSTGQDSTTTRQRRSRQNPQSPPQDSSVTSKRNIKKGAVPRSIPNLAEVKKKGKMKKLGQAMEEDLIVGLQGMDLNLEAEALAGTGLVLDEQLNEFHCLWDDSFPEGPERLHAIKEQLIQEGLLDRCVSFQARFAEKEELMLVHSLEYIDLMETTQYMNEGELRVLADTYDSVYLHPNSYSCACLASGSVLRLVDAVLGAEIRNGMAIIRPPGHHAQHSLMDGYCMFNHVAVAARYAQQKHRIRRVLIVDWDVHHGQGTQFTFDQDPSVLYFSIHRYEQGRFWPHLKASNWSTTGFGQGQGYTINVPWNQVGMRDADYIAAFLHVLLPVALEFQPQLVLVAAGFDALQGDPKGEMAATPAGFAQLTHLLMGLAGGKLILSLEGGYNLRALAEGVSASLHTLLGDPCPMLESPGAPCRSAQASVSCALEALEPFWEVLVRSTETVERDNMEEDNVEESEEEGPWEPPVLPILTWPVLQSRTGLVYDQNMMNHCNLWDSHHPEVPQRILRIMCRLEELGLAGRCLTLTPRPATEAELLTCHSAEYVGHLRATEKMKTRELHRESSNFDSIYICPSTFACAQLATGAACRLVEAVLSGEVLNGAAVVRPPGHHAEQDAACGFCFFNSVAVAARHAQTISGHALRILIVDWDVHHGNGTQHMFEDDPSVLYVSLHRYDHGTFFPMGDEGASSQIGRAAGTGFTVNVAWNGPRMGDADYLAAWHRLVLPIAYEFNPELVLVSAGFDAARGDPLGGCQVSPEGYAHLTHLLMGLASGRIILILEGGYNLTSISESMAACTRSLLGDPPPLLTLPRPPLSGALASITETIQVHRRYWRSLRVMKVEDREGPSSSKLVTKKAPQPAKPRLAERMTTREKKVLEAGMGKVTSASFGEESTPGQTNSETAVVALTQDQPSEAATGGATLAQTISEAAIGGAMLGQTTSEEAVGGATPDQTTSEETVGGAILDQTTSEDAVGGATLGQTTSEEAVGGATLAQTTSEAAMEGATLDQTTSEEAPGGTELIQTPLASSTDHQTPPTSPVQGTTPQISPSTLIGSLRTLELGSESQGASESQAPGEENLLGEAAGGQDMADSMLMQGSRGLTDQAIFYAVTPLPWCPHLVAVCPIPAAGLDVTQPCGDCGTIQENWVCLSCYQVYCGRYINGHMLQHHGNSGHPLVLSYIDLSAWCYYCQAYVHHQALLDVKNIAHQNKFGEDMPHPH
How it was run: (§3)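 SH-SY5Y cells were grown to 80% confluence in 1:1 DMEM:OPTI-MEM with 10% FBS. They were treated with vehicle or compound for 24 h at 37 °C, 5% CO2, then lysed in RIPA buffer with protease and phosphatase inhibitors. Lysate containing 20 µg protein was run by SDS-PAGE and blotted with anti-acetyl α-tubulin or anti-acetyl histone H4 (1:1000) overnight at 4 °C, with anti-GAPDH as reference. Detection was by chemiluminescence on a CCD camera.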

Histone deacetylase 1 [16] = target: T1, Histone deacetylase 1; test: Inhibition of nuclear HDAC1 in human SH-SY5Y cells assessed as increase in histone H4 acetylation after 24 hrs by Western blot analysis; format: cell-based; how it was run: as §3
Histone deacetylase 2 [17] = target: T2, Histone deacetylase 2; test: Inhibition of nuclear HDAC2 in human SH-SY5Y cells assessed as increase in histone H4 acetylation after 24 hrs by Western blot analysis; format: cell-based; how it was run: as §3
Histone deacetylase 3 [18] = target: T3, Histone deacetylase 3; test: Inhibition of nuclear HDAC3 in human SH-SY5Y cells assessed as increase in histone H4 acetylation after 24 hrs by Western blot analysis; format: cell-based; how it was run: as §3
[19] = target: T4, Histone deacetylase 8 (Homo sapiens); test: Inhibition of nuclear HDAC8 in human SH-SY5Y cells assessed as increase in histone H4 acetylation after 24 hrs by Western blot analysis; format: cell-based; how it was run: as §3
[20] = target: T6, Protein deacetylase HDAC6 (Homo sapiens); test: Inhibition of cytoplasmic HDAC6 in human SH-SY5Y cells assessed as alpha-tubulin acetylation at 31.25 to 125 uM after 24 hrs by Western blot analysis; format: cell-based; how it was run: as §3
[21] = target: T4, Histone deacetylase 8 (Homo sapiens); test: (§4) Binding affinity to human recombinant HDAC8 expressed in Escherichia coli assessed as enzyme biotinylation level at 1.5 uM under non denaturating condition after 3 hrs by Western blot-based photoaffinity labelling method in presence of 37.5 and 75 uM SAHA; how it was run: as §1
[22] = target: T4, Histone deacetylase 8 (Homo sapiens); test: Binding affinity to human recombinant HDAC8 expressed in Escherichia coli assessed as enzyme biotinylation level at 1.5 uM under non denaturating condition after 3 hrs by Western blot-based photoaffinity labelling method in presence of 37.5 and 75 uM TSA; how it was run: as §1
[23] = target: T4, Histone deacetylase 8 (Homo sapiens); test: Binding affinity to human recombinant HDAC8 expressed in Escherichia coli assessed as enzyme biotinylation level at 1.5 uM under non denaturating condition after 3 hrs by Western blot-based photoaffinity labelling method in presence of 37.5 and 75 uM PCI34051; how it was run: as §1
[24] = target: T4, Histone deacetylase 8 (Homo sapiens); test: as §4, with “7-[4-(3,5-Dimethyl-benzyloxy)phenylcarbamoyl]heptanoic acid methyl ester” for “37.5 and 75 uM SAHA”; how it was run: as §1

T2 sequence (Q92769 whole entry): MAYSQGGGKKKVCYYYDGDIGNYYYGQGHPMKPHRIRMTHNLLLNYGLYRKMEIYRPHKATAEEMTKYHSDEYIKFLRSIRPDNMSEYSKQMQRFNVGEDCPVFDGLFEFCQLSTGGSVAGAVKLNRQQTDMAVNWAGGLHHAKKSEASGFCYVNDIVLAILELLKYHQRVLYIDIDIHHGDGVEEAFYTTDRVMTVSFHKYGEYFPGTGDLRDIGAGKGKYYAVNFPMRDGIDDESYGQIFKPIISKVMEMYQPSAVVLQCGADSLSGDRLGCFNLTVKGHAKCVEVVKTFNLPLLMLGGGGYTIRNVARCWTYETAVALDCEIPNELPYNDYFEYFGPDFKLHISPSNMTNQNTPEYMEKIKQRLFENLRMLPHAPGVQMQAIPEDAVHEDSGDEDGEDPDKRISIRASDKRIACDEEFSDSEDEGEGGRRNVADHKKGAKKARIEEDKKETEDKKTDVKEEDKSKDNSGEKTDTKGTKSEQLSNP
T3 sequence (O15379 whole entry): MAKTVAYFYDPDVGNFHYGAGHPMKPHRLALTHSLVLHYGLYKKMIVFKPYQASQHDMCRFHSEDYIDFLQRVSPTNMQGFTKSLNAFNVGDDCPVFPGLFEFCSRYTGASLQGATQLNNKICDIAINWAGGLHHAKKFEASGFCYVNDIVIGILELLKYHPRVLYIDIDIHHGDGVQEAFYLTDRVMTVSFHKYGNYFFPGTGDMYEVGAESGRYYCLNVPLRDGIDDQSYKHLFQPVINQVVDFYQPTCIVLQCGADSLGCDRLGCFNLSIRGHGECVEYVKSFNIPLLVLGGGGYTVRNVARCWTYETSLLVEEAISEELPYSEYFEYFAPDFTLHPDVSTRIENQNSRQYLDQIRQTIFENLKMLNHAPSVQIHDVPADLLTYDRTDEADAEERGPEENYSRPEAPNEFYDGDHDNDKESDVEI
T1 sequence (Q13547 whole entry): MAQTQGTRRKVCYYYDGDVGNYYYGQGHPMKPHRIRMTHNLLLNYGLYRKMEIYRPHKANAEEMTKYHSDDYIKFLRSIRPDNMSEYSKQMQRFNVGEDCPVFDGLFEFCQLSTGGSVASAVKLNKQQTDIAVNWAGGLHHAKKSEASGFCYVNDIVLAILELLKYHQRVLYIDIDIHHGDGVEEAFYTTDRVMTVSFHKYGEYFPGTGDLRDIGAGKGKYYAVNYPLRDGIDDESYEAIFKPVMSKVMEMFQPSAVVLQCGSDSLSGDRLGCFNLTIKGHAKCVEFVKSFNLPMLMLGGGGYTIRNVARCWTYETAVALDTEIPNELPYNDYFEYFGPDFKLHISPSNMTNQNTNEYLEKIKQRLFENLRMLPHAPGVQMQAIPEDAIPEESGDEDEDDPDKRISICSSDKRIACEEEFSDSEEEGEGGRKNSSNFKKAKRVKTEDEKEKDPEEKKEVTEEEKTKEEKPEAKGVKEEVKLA

COc1cc(COc2ccc(NC(=O)CCCCCCC(=O)OCCN=[N+]=[N-])cc2)cc(N=[N+]=[N-])c1
IC50 (Histone deacetylase 1 [1]): 111 µM
IC50 (Histone deacetylase 2 [2]): 72 µM
inhibition (Histone deacetylase 3 [3]): inactive
Activity [4]: Dose-dependent effect
IC50 (Histone deacetylase 8; read-out: IC50): 67.5 µM

Cc1cc(C)cc(COc2ccc(NC(=O)CCCCCCC(=O)OC(C)(C)C)cc2)c1
IC50 (Histone deacetylase 8; read-out: IC50): 53.2 µM

CCCCCCCC(=O)Nc1ccc(OCc2cc(C)cc(C)c2)cc1
IC50 (Histone deacetylase 8): Not Active

COC(=O)CCCCCCC(=O)Nc1ccc(OCc2ccccc2)cc1
Activity [5]: > 50%
IC50 (Histone deacetylase 8): Not Active

CC(C)(C)OC(=O)CCCCCCC(=O)Nc1ccc(OCc2cc(CN=[N+]=[N-])cc(N=[N+]=[N-])c2)cc1
IC50 (Histone deacetylase 8; read-out: IC50): 42.6 µM

COC(=O)CCCCCCC(=O)Nc1ccc(OCc2cc(CN=[N+]=[N-])cc(N=[N+]=[N-])c2)cc1
Activity [6]: inactive
Activity [4]: Dose-dependent effect
Activity [7]: Active
Activity [8]: Active
Activity [9]: Active
Activity [10]: inactive
Activity [11]: inactive
Activity [12]: inactive
IC50 (Histone deacetylase 8; read-out: IC50): 37.4 µM

[N-]=[N+]=NCc1cc(COc2ccc(NC(=O)CCCCCCC(=O)NO)cc2)cc(N=[N+]=[N-])c1
Ki (Histone deacetylase 3 [13]): 0.74 µM
Activity [4]: Dose-dependent effect
Activity [14]: inactive

COC(=O)CCCCCCC(=O)Nc1cnn(Cc2cc(CN=[N+]=[N-])cc(N=[N+]=[N-])c2)c1
IC50 (Histone deacetylase 8; read-out: IC50): 36 µM

O=C(NO)c1ccc(Cn2c3ccccc3c3ccccc32)cc1
inhibition [15]: Active

COc1cc(COc2ccc(NC(=O)CCCCCCC(=O)OCc3ccc(CN=[N+]=[N-])cc3)cc2)cc(N=[N+]=[N-])c1
IC50 (Histone deacetylase 1 [1]): 86 µM
IC50 (Histone deacetylase 2 [2]): 79 µM
inhibition (Histone deacetylase 1 [16]): Dose-dependent effect
inhibition (Histone deacetylase 2 [17]): Dose-dependent effect
inhibition (Histone deacetylase 3 [18]): Dose-dependent effect
inhibition [19]: Dose-dependent effect
inhibition [20]: inactive
inhibition (Histone deacetylase 3 [3]): inactive
Activity [12]: inactive
Activity [21]: inactive
Activity [22]: inactive
Activity [23]: inactive
Activity [24]: inactive
IC50 (Histone deacetylase 8; read-out: IC50): 28 µM

[N-]=[N+]=NCc1cc(N=[N+]=[N-])cc(C(=O)Nc2ccc(-c3cc(C(=O)NCCCCCCC(=O)NO)no3)cc2)c1
Ki (Histone deacetylase 3 [13]): 0.023 µM

COC(=O)CCCCCCNC(=O)c1cc(-c2ccc(NC(=O)c3cc(CN=[N+]=[N-])cc(N=[N+]=[N-])c3)cc2)on1
IC50 (Histone deacetylase 8; read-out: IC50): 47.1 µM

[N-]=[N+]=NCc1cc(Cn2cc(NC(=O)CCCCCCC(=O)NO)cn2)cc(N=[N+]=[N-])c1
Ki (Histone deacetylase 3 [13]): 0.064 µM

COC(=O)CCCCCCC(=O)Nc1ccc(OCc2cc(C)cc(C)c2)cc1
IC50 (Histone deacetylase 8; read-out: IC50): 47.8 µM
